Laboratory results from ChEMBL document CHEMBL1156315, “Discovery of a novel sulfonamide-pyrazolopiperidine series as potent and efficacious gamma-secretase inhibitors” (Bioorg Med Chem Lett, 2010).

Columns and labels:
Gamma-secretase [1] = experiment: Inhibition of gamma-secretase-mediated notch cleavage in human SNC cells by ELISA; assay type: cell-based
Gamma-secretase [2] = experiment: Inhibition of gamma-secretase-mediated notch cleavage in human IMR-32 cells after 2 hrs by ELISA; assay type: cell-based
Gamma-secretase [3] = experiment: Inhibition of gamma-secretase-mediated APP cleavage in human IMR-32 cells assessed as amyloid beta40 level after 2 hrs by ELISA; assay type: cell-based
[4] = molecular target: Gamma-secretase (Homo sapiens) (UniProt Q96BI3+Q9NZ42+Q8WW43+P49768+Q92542+P49810); experiment: Inhibition of gamma-secretase-mediated APP cleavage in human SNC cells by ELISA; assay type: cell-based
[5] = (§1) Metabolic stability in human liver microsomes assessed as compound remaining after 30 mins in presence of 1 mM UDPGA, 100 mM MgCl2 and 25 ug/ml alamethacin; assay type: ADME, Microsome; settings: liver microsomes, read-out: Stability
In short: (§2)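 Glucuronidation conditions: liver microsomes (0.5 mg protein) in phosphate buffer with 1 mM UDPGA, 100 mM MgCl₂ and alamethacin, 30 min at 37 °C; the percentage of compound remaining is reported.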

[6] = (§3) Metabolic stability in human liver microsomes assessed as compound remaining after 30 mins in presence of 1 mM NADPH; assay type: ADME, Microsome; settings: liver microsomes, read-out: Stability
In short: (§4)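 Liver microsomes (0.5 mg protein) in phosphate buffer with 1 mM NADPH, incubated 30 min at 37 °C; read-out is the percentage of parent compound remaining.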

Liver microsomes [7] = experiment: as §1; assay type: ADME, Microsome; settings: microsomes, 0.5 h; in short: as §2
Liver microsomes [8] = experiment: as §3; assay type: ADME, Microsome; settings: microsomes, 0.5 h; in short: as §4
Mus musculus = experiment: Neuroprotective activity in FVB mouse brain assessed as reduction in amyloid beta 40 level at 5 mg/kg, po after 3 hrs; assay type: functional; set-up: scale not given: the % may be the effect or the level left
In short: (§5)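 Wild-type FVB mice received a single 5 mg/kg oral dose. Brain Aβ40 reduction and the brain/plasma compound ratio were determined 3 h post-dose.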

[9] = Ratio of drug level in FVB mouse brain to plasma; assay type: ADME, cell-free; in short: as §5

SMILES	IC50 (Gamma-secretase [1]) [nM]	IC50 (Gamma-secretase [2]) [nM]	IC50 (Gamma-secretase [3]) [nM]	ED50 [4] [nM]	remaining at 0.5 h [5] [%]	remaining at 0.5 h [6] [%]	Stability (Liver microsomes [7]) [%]	Stability (Liver microsomes [8]) [%]	Activity (Mus musculus) [%]	Kp [9]
O=S(=O)(c1ccc(Cl)cc1)N1Cc2c[nH]nc2CC1c1cc(F)cc(F)c1 (racemic)	14100	776	9.7	60.1	0	3				
O=S(=O)(c1ccc(Cl)cc1)N1Cc2c[nH]nc2CC1c1cccc(F)c1 (racemic)				47.1						
O=S(=O)(c1ccc(Cl)cc1)N1Cc2c[nH]nc2CC1c1nccs1 (racemic)	33600	5750	244	1270	8	54				
O=S(=O)(c1ccc(Cl)cc1)N1CCCCC1			> 30000							
CC[C@H]1Cc2n[nH]cc2[C@@H](CC)N1S(=O)(=O)c1ccc(Cl)cc1.Cl	6850		62.6				1	0		
C[C@@H]1CCC[C@H](C)N1S(=O)(=O)c1ccc(Cl)cc1			1000							
CC[C@H]1Cc2n[nH]cc2CN1S(=O)(=O)c1ccc(Cl)cc1 (racemic)	736	15.3	1.01	19		18				
CCCC1CCCCN1S(=O)(=O)c1ccc(Cl)cc1 (racemic)			1700							
CC[C@H]1Cc2n[nH]cc2[C@@H](c2ccc(Cl)cc2)N1S(=O)(=O)c1ccc(Cl)cc1 (racemic)	1570	75.5	3.7	16.7	31	10				
O=S(=O)(c1ccc(Cl)cc1)N1Cc2c[nH]nc2CC1c1ccc(Cl)cc1 (racemic)				17.5						
CC(C)C1Cc2n[nH]cc2CN1S(=O)(=O)c1ccc(Cl)cc1 (racemic)	6760	87	16.1	86		5				
CC[C@H]1Cc2n[nH]cc2[C@@H](CC)N1S(=O)(=O)c1ccc(Cl)cc1 (racemic) [ENT A]	123	5	0.48		2			1		
CC[C@H]1Cc2n[nH]cc2[C@@H](CC)N1S(=O)(=O)c1ccc(Cl)cc1 [ENT A]	70	5.8	0.35				1		25	0.8
O=S(=O)(c1ccc(Cl)cc1)N1CCc2n[nH]cc2C1c1nccs1 (racemic)	6530	858	29.1	139		57				
O=S(=O)(c1ccc(Cl)cc1)N1CCCCC1c1ccccc1 (racemic)			760							
O=S(=O)(c1ccc(Cl)cc1)N1Cc2cn[nH]c2CC1c1cccc(F)c1 (racemic)	11400	662	8.3		0	14				

SMILES	IC50 (Gamma-secretase [1]) [nM]	IC50 (Gamma-secretase [2]) [nM]	IC50 (Gamma-secretase [3]) [nM]	ED50 [4] [nM]	remaining at 0.5 h [5] [%]	remaining at 0.5 h [6] [%]	Stability (Liver microsomes [7]) [%]	Stability (Liver microsomes [8]) [%]	Activity (Mus musculus) [%]	Kp [9]
O=S(=O)(c1ccc(Cl)cc1)N1Cc2c[nH]nc2CC1c1ccc(F)cc1 (racemic)				28						
O=S(=O)(c1ccc(Cl)cc1)N1Cc2c[nH]nc2CC1c1ccccc1 (stereo not drawn)	6510	598	7.7	55.3	8	5				
CCC1CCCCN1S(=O)(=O)c1ccc(Cl)cc1 (racemic)			2000							
CCOC(=O)C1c2c[nH]nc2CCN1S(=O)(=O)c1ccc(Cl)cc1 (stereo not drawn)	10300	204	10.2	137	1	1				
O=S(=O)(c1ccc(Cl)cc1)N1Cc2c[nH]nc2CC1Cc1ccccc1 (racemic)	16600	1550	80.9	340		3				
O=S(=O)(c1ccc(Cl)cc1)N1Cc2cn[nH]c2CC1c1ccc(Cl)cc1 (racemic)	2590	311	3.4		33	12				
O=S(=O)(c1ccc(Cl)cc1)N1CCc2n[nH]cc2C1c1cncnc1 (stereo not drawn)				47.1						
CN(C)C(=O)OCC1c2c[nH]nc2CCN1S(=O)(=O)c1ccc(Cl)cc1 (racemic)	> 40000	8250	350	5320	59	15				
CC[C@H]1Cc2n[nH]cc2[C@@H](CC)N1S(=O)(=O)c1ccc(Cl)cc1 (racemic)				1.27						
O=S(=O)(c1ccc(Cl)cc1)N1Cc2cn[nH]c2CC1c1ccc(F)cc1 (racemic)	5320	481	5.4			6				
CC1CCCCN1S(=O)(=O)c1ccc(Cl)cc1 (racemic)			8280							
O=S(=O)(c1ccc(Cl)cc1)N1CCc2[nH]ncc2C1c1cncnc1 (stereo not drawn)	2310	120	12		85	50				
CC[C@@H]1c2c[nH]nc2C[C@H](c2ccc(Cl)cc2)N1S(=O)(=O)c1ccc(Cl)cc1 (racemic)	15500	126	22.4	182	25	4				
CCOC(=O)C1Cc2n[nH]cc2CN1S(=O)(=O)c1ccc(Cl)cc1 (stereo not drawn)	> 40000	5850	431	1420		8				
O=S(=O)(c1ccc(Cl)cc1)N1CCc2n[nH]cc2C1CO (stereo not drawn)	> 40000	8660	557	3130		84				
O=S(=O)(c1ccc(Cl)cc1)N1Cc2c[nH]nc2CC1c1cncnc1 (stereo not drawn)	> 40000	10400	536	400	70	67				
